The target in series [1] is T1, Protein cereblon/Fibroblast growth factor receptor 2 (Homo sapiens, UniProt P21802+Q96SW2). Description: PROTAC activity at CRBN/FGFR2 in human KATO III stomach cancer cell line assessed as FGFR2 degradation by measuring FGFR2 expression level at 100 to 500 nM measured for 6 hrs by Western blotting analysis. The series is classed as cell-based. The conditions noted are these: dose 100-500 nM. Summed up:
(§1)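 KATO III cells treated 6 h across 0.5–10,000 nM (DMSO stock, final DMSO below 0.5%); FGFR2 immunoblotted, quantified as FGFR2/β-actin ratio normalized to DMSO-treated cells, three independent biological experiments; DC50 and Dmax derived from the curve.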
Target sequence in this assay (P21802 22-821 limits assumed): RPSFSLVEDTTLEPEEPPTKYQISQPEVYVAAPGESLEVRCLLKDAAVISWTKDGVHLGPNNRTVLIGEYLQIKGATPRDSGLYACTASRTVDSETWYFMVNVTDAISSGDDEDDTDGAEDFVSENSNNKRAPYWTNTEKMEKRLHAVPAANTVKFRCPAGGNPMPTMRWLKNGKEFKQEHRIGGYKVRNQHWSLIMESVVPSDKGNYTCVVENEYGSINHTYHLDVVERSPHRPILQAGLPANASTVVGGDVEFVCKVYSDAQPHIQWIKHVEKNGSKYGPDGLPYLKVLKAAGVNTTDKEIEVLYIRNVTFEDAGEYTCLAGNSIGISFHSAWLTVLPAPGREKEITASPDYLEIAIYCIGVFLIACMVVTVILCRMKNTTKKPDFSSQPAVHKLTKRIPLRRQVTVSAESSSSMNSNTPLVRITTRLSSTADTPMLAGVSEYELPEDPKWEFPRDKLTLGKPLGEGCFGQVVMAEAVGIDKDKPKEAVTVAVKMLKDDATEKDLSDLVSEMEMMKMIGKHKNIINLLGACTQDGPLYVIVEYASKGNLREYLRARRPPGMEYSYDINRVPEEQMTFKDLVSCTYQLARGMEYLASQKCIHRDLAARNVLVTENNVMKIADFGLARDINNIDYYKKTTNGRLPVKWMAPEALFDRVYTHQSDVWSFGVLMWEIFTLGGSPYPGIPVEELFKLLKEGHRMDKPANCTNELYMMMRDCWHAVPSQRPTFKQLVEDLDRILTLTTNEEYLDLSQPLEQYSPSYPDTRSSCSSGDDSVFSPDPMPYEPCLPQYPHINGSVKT
Target sequence in this assay (Q96SW2 whole entry partner): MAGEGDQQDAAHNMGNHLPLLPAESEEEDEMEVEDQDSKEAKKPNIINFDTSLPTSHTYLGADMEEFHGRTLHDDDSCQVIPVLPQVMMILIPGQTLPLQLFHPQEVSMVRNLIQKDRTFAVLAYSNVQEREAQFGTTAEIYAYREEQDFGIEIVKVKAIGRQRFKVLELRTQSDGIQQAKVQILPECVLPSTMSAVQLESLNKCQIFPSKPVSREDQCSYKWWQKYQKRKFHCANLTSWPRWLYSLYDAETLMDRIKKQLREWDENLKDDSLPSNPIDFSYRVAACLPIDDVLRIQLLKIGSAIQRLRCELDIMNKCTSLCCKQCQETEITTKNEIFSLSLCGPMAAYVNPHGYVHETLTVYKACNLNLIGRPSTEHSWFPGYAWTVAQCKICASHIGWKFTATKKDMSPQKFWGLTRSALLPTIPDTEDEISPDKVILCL

Series [2] has as its target T1, Protein cereblon/Fibroblast growth factor receptor 2. Description: PROTAC activity at CRBN/FGFR2 in human KATO III stomach cancer cell line assessed as FGFR2 degradation by measuring FGFR2 expression level at 15 uM measured for 6 hrs by Western blotting analysis. The series is classed as cell-based.
Target sequence in this assay (P21802 22-821 limits assumed): as the sequence (P21802 22-821 limits assumed) above
Target sequence in this assay (Q96SW2 whole entry partner): as the sequence (Q96SW2 whole entry partner) above
The test system of series [3] is KATO III stomach cancer cell line. Description: Antiproliferative activity against human KATO III stomach cancer cell line assessed as reduction in cell viability measured for 72 hrs by celltiter-glo reagent based assay. Format: functional. Summed up: (§2)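 Cancer lines KATO III, SNU16, NCI-H716, NCI-H1975, MV-4-11 and HEK293T treated 72 h; antiproliferative IC50 given as mean ± s.d. from three independent biological experiments.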

In series [4] the test system is SNU-16. Description: Antiproliferative activity against human SNU-16 cells assessed as reduction in cell viability measured for 72 hrs by celltiter-glo reagent based assay. The conditions noted are these: SNU-16, 72 h. Format: functional. Summed up: as §2
The test system of series [5] is NCI-H716. Nature of the series: Antiproliferative activity against human NCI-H716 cells assessed as reduction in cell viability measured for 72 hrs by celltiter-glo reagent based assay. Particulars: NCI-H716, 72 h. The series is classed as functional. The method in brief: as §2
Series [6] deals with SNU-16. Description: Antitumor activity against human SNU-16 cells xenografted in BALB/c nude mouse assessed as tumor growth inhibition at 20 mg/kg, po administered for 15 days and measured on day 2. The series is classed as functional. The conditions noted are these: SNU-16, 48 h, time 2 day, read-out: TGI. The method in brief: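 Female BALB/c nude mice, 5 weeks old (20–22 g), s.c. right-flank SNU-16 implants, randomized by body weight into groups (n = 5) once tumours reached 50–100 mm3. Dosing 20 mg/kg/day intragastric in 0.5% CMC-Na for 15 d; vehicle controls. Tumour width and length measured every 2 days; tumours harvested 4 h after last dose and lysates immunoblotted for pFGFR, FGFR2, pPLCγ, pErk.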

A short description of series [7]: Oral bioavailability in mouse at 10 mg/kg. The series is classed as ADME, organism-based. Particulars: in vivo.
Series [8] has as its target T1, Protein cereblon/Fibroblast growth factor receptor 2. Description: PROTAC activity at CRBN/FGFR2 in human KATO III stomach cancer cell line assessed as FGFR2 degradation by measuring FGFR2 expression level at 500 nM measured for 6 hrs by Western blotting analysis relative to control. Format: cell-based. Summed up: as §1
Target sequence in this assay (P21802 22-821 limits assumed): as the sequence (P21802 22-821 limits assumed) above
Target sequence in this assay (Q96SW2 whole entry partner): as the sequence (Q96SW2 whole entry partner) above
For series [9] the target is unchanged. Nature of the series: PROTAC activity at CRBN/FGFR2 in human KATO III stomach cancer cell line assessed as FGFR2 degradation measured for 6 hrs by immunoblot analysis. The series is classed as cell-based. Summed up: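 KATO III cells treated for 6 h at the stated concentrations, added from 10 mM DMSO stocks (final DMSO below 0.5%). Cells were washed with PBS and lysed in 2× loading buffer, then run on SDS-PAGE and blotted to PVDF. Anti-FGFR2 was applied overnight at 4 °C, with ECL detection. FGFR2 was expressed as FGFR2/β-actin, normalized to DMSO-treated cells, from three independent biological experiments.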
Target sequence in this assay (P21802 22-821 limits assumed): as the sequence (P21802 22-821 limits assumed) above
Target sequence in this assay (Q96SW2 whole entry partner): as the sequence (Q96SW2 whole entry partner) above

In series [10] the test system is NCI-H1975. Description: Antiproliferative activity against human NCI-H1975 cells assessed as reduction in cell viability measured for 72 hrs by celltiter-glo reagent based assay. Format: functional. The conditions noted are these: NCI-H1975, 72 h. The method in brief: as §2
For series [11], the system named is MV4-11. Nature of the series: Antiproliferative activity against human MV4-11 cells assessed as reduction in cell viability measured for 72 hrs by celltiter-glo reagent based assay. The series is classed as functional. The conditions noted are these: MV4-11, 72 h. Summed up:
as §2

A short description of series [12]: Antiproliferative activity against human HEK293T cells assessed as reduction in cell viability measured for 72 hrs by celltiter-glo reagent based assay. The series is classed as toxicity, HEK-293T. Summed up: as §2
Series [13] addresses T1, Protein cereblon/Fibroblast growth factor receptor 2. Nature of the series: PROTAC activity at CRBN/FGFR2 in human KATO III stomach cancer cell line assessed as FGFR2 degradation by measuring FGFR2 expression level measured for 6 hrs by Western blotting analysis. The series is classed as cell-based. Summed up:
as §1
Target sequence in this assay (P21802 whole entry): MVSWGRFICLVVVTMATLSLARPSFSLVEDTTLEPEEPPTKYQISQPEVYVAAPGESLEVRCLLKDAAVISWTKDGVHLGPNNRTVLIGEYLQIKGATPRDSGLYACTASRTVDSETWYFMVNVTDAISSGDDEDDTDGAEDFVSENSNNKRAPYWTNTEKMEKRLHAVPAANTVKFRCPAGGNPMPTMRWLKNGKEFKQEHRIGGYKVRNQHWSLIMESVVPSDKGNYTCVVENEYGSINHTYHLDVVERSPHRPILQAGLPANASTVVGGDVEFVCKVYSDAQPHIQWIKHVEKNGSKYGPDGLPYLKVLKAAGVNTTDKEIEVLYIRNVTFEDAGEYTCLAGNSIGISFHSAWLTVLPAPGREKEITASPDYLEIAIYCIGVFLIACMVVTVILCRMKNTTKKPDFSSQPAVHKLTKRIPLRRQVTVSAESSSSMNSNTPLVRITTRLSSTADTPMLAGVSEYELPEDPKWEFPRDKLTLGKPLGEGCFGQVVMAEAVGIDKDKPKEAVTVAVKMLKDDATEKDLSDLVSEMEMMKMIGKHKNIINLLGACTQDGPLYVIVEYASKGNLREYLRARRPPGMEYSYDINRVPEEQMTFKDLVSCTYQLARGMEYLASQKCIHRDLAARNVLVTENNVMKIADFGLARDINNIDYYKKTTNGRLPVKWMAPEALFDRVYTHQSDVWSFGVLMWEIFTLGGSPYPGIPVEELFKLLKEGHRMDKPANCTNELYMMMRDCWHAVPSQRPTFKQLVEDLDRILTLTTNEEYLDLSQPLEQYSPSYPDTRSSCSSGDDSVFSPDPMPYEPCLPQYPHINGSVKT
Target sequence in this assay (Q96SW2 whole entry): as the sequence (Q96SW2 whole entry partner) above

Each structure is given as a SMILES string. Calls of active or inactive are those of the source. The rule behind the calls is not given here.

For the molecule `COc1cc(OC)c(Cl)c(NC(=O)N(C)c2cc(Nc3ccc(N4CCN(C(=O)CCCCCCCCCCCNc5cccc6c5C(=O)N(C5CCC(=O)NC5=O)C6=O)CC4)cc3)ncn2)c1Cl` (centres undefined), in [1], the result was inactive.
Consider `COc1cc(OC)c(Cl)c(NC(=O)N(C)c2cc(Nc3ccc(N4CCN(CC(=O)NCCNc5cccc6c5C(=O)N(C5CCC(=O)NC5=O)C6=O)CC4)cc3)ncn2)c1Cl` (centres undefined), for which the result in series [1] was inactive.
Take `COc1cc(OC)c(Cl)c(NC(=O)N(C)c2cc(Nc3ccc(N4CCN(CC(=O)NCCOCCOCCNC(=O)C5CCN(c6ccc7c(c6)C(=O)N(C6CCC(=O)NC6=O)C7=O)CC5)CC4)cc3)ncn2)c1Cl` (centres undefined): in series [2], the result was inactive.
`CCN1CCN(c2ccc(Nc3cc(N(C)C(=O)Nc4c(Cl)c(OC)cc(OC)c4Cl)ncn3)cc2)CC1` [INFIGRATINIB]: the IC50 stood at 60.3 nM in series [3], 95.4 nM in [4] and 65.9 nM in series [5]. Further, the inhibition in vivo at 20 mg/kg in [6] was 53.7%.
Molecule `COc1cc(OC)c(Cl)c(NC(=O)N(C)c2cc(Nc3ccc(N4CCN(CC(=O)N[C@H](C(=O)N5C[C@H](O)C[C@H]5C(=O)N[C@@H](C)c5ccc(-c6scnc6C)cc5)C(C)(C)C)CC4)cc3)ncn2)c1Cl` registered a bioavailability in series [7] of 0.2%.
`COc1cc(OC)c(Cl)c(NC(=O)N(C)c2cc(Nc3ccc(N4CCN(C(=O)CCCCCCCNc5cccc6c5C(=O)N(C5CCC(=O)NC5=O)C6=O)CC4)cc3)ncn2)c1Cl` (centres undefined): the Activity in series [8] (DEGRADER) worked out at 40%.
`COc1cc(OC)c(Cl)c(NC(=O)N(C)c2cc(Nc3ccc(N4CCN(C(=O)C5CCN(c6ccc7c(c6)C(=O)N(C6CCC(=O)N(C)C6=O)C7=O)CC5)CC4)cc3)ncn2)c1Cl` (centres undefined): in series [9], the result was inactive. The IC50 in series [3] was 497 nM; in [4] it was 108 nM; in series [5] it was 99.5 nM; in series [10] it was over 10 µM; in series [11], over 10 µM. Besides, the IC50 at 72 h in series [12] was over 10 µM.
Consider `COc1cc(OC)c(Cl)c(NC(=O)N(C)c2cc(Nc3ccc(N4CCN(CC(=O)NCCCCCNc5cccc6c5C(=O)N(C5CCC(=O)NC5=O)C6=O)CC4)cc3)ncn2)c1Cl` (centres undefined), for which the Activity in [8] was determined as 66%; in series [8] (DEGRADER), 20%. For the same molecule, the DC50 in series [13] turned out to be 41.5 nM.

These data come from ChEMBL document CHEMBL5338796, “Discovery of a Selective and Orally Bioavailable FGFR2 Degrader for Treating Gastric Cancer” (J Med Chem, 2023).
